Measured values as given in PMC12125705 (Journal of medicinal chemistry, 2017).

What was measured:
Experiment in all cases: MIC by microbroth dilution
Details in all cases: 24 h, 37 °C
MRSA 33591 = format: cell-based, Staphylococcus aureus
Method in brief: (§1)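 CLSI microbroth dilution in Mueller-Hinton broth. Strains were grown at 37 °C with shaking to log phase, pelleted, and resuspended in 0.85% saline to OD625 0.1. Final inoculum 5 × 10^5 CFU/mL in 96-well plates, tested in triplicate, incubated 24 h at 37 °C. Growth was read as OD at 625 nm.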

E. cloacae 13047 = format: cell-based, Enterobacter cloacae
Method in brief: as §1

E. coli 25922 = format: cell-based, Escherichia coli
E. coli K12 = format: cell-based, Escherichia coli
C. freundii 4747CFAA = format: cell-based, Citrobacter freundii
Method in brief: as §1

S. aureus 33591 = format: cell-based, Staphylococcus aureus
A. baumanni 19606 = format: cell-based, Acinetobacter baumanni
Method in brief: as §1

P. aeruginosa 27853 = format: cell-based, Pseudomonas aeruginosa
S. flexneri 2457NR517 = format: cell-based, Shigella flexneri
S. aureus 29213 = format: cell-based, Staphylococcus aureus
K. pneumoniae NR15410 = format: cell-based, Klebsiella pneumoniae
Method in brief: as §1

E. faecalis 29212 = format: cell-based, Enterococcus faecalis
E. faecium BM4105RF = format: cell-based, Enterococcus faecium
S. epidermidis 12384 = format: cell-based, Staphylococcus epidermidis
Method in brief: as §1

MRSA A960649 = format: cell-based, Staphylococcus aureus
Method in brief: as §1

**Q.** Which results are given for “6-(4-Methylpiperazin-1-yl)-2-(4-(2-(4-(oct-7-ynyl)-1H-1,2,3-triazol-1-yl)ethoxy)phenyl)-1H-benzo[d]imidazole [Compound 22]”?
**A.** MIC MRSA 33591 (MRSA 33591): >32 µg/mL; MIC E. cloacae 13047 (E. cloacae 13047): >32 µg/mL; MIC E. coli 25922 (E. coli 25922): 16 µg/mL; MIC E. coli K12 (E. coli K12): 16 µg/mL; MIC C. freundii 4747CFAA (C. freundii 4747CFAA): >32 µg/mL; MIC S. aureus 33591 (S. aureus 33591): 16 to 32 µg/mL; MIC A. baumanni 19606 (A. baumanni 19606): >32 µg/mL; MIC P. aeruginosa 27853 (P. aeruginosa 27853): 16 µg/mL; MIC S. flexneri 2457NR517 (S. flexneri 2457NR517): >32 µg/mL; MIC S. aureus 29213 (S. aureus 29213): 16 to 32 µg/mL; MIC K. pneumoniae NR15410 (K. pneumoniae NR15410): >32 µg/mL; MIC E. faecalis 29212 (E. faecalis 29212): 16 to 32 µg/mL; MIC E. faecium BM4105RF (E. faecium BM4105RF): >32 µg/mL; MIC S. epidermidis 12384 (S. epidermidis 12384): >32 µg/mL; MIC MRSA A960649 (MRSA A960649): >32 µg/mL
